From paper PMC6430714 (Journal of the American Chemical Society, 2018)
Values after ≈ are worked out from the molar mass of the structure shown.

Columns and labels:
[1] = system: S. aureus biofilms (MSSA and two MRSA strains); test: MBEC, summarised over the S. aureus strains; type: cell-based, Staphylococcus aureus; settings: TSB; range as stated in text (Table 1, Table SI-1)
MRSA USA300 LAC biofilms = test: Murine skin wound excisional biofilm model; type: in vivo, C57BL/6 mice; settings: topical 0.05%, 5 h; not statistically significant
MRSA (USA300 LAC) = test: Minimum inhibitory concentration, broth microdilution; type: cell-based; settings: Staphylococcus aureus
MRSA USA400 MW2 biofilms = test: Confocal microscopy of biofilms, SYTO 9/PI live/dead staining; type: cell-based, Staphylococcus aureus; settings: 80 μM, 5 h treatment in TSB, 48 h biofilms, SYTO 9/PI fluorescence
Method in brief: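 USA400 MW2 grown in TSB with shaking at 37 °C to stationary phase, then adjusted in TSB to 1 × 10^7 CFU/mL. Eight-well chambered coverglass coated with 50 μg/mL fibronectin for 30 min at room temperature and PBS-washed twice. Biofilms grown statically, humidified, 37 °C, 48 h, then PBS-washed twice. Stained with SYTO 9 (all cells) and PI (dead cells) in TSB; 10× compound solution added.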

S. aureus strain 29213 = test: Resistance evolution experiment; type: cell-based, Staphylococcus aureus; settings: 14 day period, strain 29213, daily passage from 1/2 MIC well
Method in brief: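 An MIC assay on strain 29213 was repeated daily for 14 days, each incubated 24 h at 37 °C. Colonies from TSA were suspended in PBS to OD600 0.1 and diluted 1:100 in Mueller–Hinton broth. Inoculum was added to 2-fold serial dilutions of test compound in MHB. MIC was the lowest concentration with no growth by OD600.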

MRSA (USA400 MW2) = test: Minimum inhibitory concentration, broth microdilution; type: cell-based; settings: Staphylococcus aureus
MSSA (29213) = test: as above; type: cell-based; settings: Staphylococcus aureus

Compound	MBEC range over the S. aureus strains [1] [µM]	fold reduction in median CFU/wound compared to untreated mice (MRSA USA300 LAC biofilms) [fold]	MIC (MRSA (USA300 LAC)) [µM]	viable biofilm bacteria (MRSA USA400 MW2 biofilms) [%]	fold increase in MIC over serial passage (S. aureus strain 29213) [fold]	MIC (MRSA (USA400 MW2)) [µM]	MIC (MSSA (29213)) [µM]
CN[C@H]1C(=O)N[C@@H]2Cc3ccc(cc3)Oc3cc4cc(c3O[C@@H]3O[C@H](C(=O)O)[C@@H](O)[C@H](O)[C@H]3NC(=O)CCCCCCCCC(C)C)Oc3ccc(cc3Cl)[C@@H](O)[C@@H]3NC(=O)[C@H](NC(=O)[C@@H]4NC(=O)[C@@H](NC2=O)c2cc(cc(O)c2Cl)Oc2cc1ccc2O)c1ccc(O)c(c1)-c1c(O[C@H]2O[C@H](CO)[C@@H](O)[C@H](O)[C@@H]2O)cc(O)cc1[C@@H](C(=O)NCCCN(C)C)NC3=O [dalbavancin]	8 to 20	–	–	–	–	–	–
CN[C@H](CC(C)C)C(=O)N[C@H]1C(=O)N[C@@H](CC(N)=O)C(=O)N[C@H]2C(=O)N[C@H]3C(=O)N[C@H](C(=O)N[C@H](C(=O)O)c4cc(O)cc(O)c4-c4cc3ccc4O)[C@H](O)c3ccc(c(Cl)c3)Oc3cc2cc(c3O[C@@H]2O[C@H](CO)[C@@H](O)[C@H](O)[C@H]2O[C@H]2C[C@](C)(N)[C@H](O)[C@H](C)O2)Oc2ccc(cc2Cl)[C@H]1O [V, vancomycin]	–	6	0.5 (≈ 0.725 µg/mL)	65	4	0.5 (≈ 0.725 µg/mL)	0.5 (≈ 0.725 µg/mL)
CN[C@H](CC(C)C)C(=O)N[C@H]1C(=O)N[C@@H](CC(N)=O)C(=O)N[C@H]2C(=O)N[C@H]3C(=O)N[C@H](C(=O)N[C@H](C(=O)O)c4cc(O)cc(O)c4-c4cc3ccc4O)[C@H](O[C@H]3C[C@](C)(N)[C@@H](O)[C@H](C)O3)c3ccc(c(Cl)c3)Oc3cc2cc(c3O[C@@H]2O[C@H](CO)[C@@H](O)[C@H](O)[C@H]2O[C@H]2C[C@](C)(NCc3ccc(-c4ccc(Cl)cc4)cc3)[C@@H](O)[C@H](C)O2)Oc2ccc(cc2Cl)[C@H]1O [Oritavancin]	12 to 32	–	–	–	–	–	–
